Source: ChEMBL document CHEMBL1133365, “Synthesis and class III type antiarrhythmic activity of 4-aroyl (and aryl)-l-aralkylpiperazines” (2000)

What was measured:
[1] = organism: Mustela putorius furo; assay: Peak isometric tension during the basic stimulus trains (S1) during control and compound induced tension, expressed as percent control.; assay type: functional
In short: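 Same preparation: buffer pH 7.3, 5% CO2/95% O2, 37 °C, timolol 0.1 mM, 3 msec constant-current stimulation. Isometric force was recorded, and peak tension was taken during the basic S1 stimulus trains. Readings were made at steady state, about 15 min after each concentration. The change is expressed as percent of control.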

[2] = organism: Mustela putorius furo; assay: Dose required to produce 20% increase in effective refractory period in male ferret.; assay type: functional
In short: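 Isolated tissue in buffer (mM: KCl 4, MgCl2 1.0, NaHCO3 25, KH2PO4 1.2, CaCl2 2, dextrose 11), pH 7.3, gassed 5% CO2/95% O2, 37 °C. Timolol 0.1 mM present. Stimulated with 3 msec constant-current pulses. Duplicate control readings, then each concentration read at steady state (~15 min). EC20 is the mean dose giving a 20% rise in ERP, in μM.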

Compound | Tension [1] [%] | EC20 [2] [nM]
CN(CCOc1ccc(NS(C)(=O)=O)cc1)CCc1ccc(NS(C)(=O)=O)cc1 [DOFETILIDE] | 5 | 15
CS(=O)(=O)Nc1ccc(OCCN2CCN(C(=O)c3ccc(NS(C)(=O)=O)cc3)CC2)cc1 | -13 | 15000
O=C(c1ccc([N+](=O)[O-])cc1)N1CCNCC1 | -33 | 20000
Nc1ccc(CCN2CCN(C(=O)c3ccc([N+](=O)[O-])cc3)CC2)cc1 | -14 | 1400
O=[N+]([O-])c1ccc(CCN2CCN(c3ccc([N+](=O)[O-])cc3)CC2)cc1 | 5 | 30
CS(=O)(=O)Nc1ccc(CCN2CCN(C(=O)c3ccc([N+](=O)[O-])cc3)CC2)cc1 | 13 | 160
O=[N+]([O-])c1ccc(CCN2CCN(c3ccncc3)CC2)cc1 | 8 | 30
O=C(c1ccc([N+](=O)[O-])cc1)N1CCN(CCc2ccccc2)CC1 | -8 | 160
O=C(c1ccc(Cl)cc1)C1CCN(CCc2ccc([N+](=O)[O-])cc2)CC1 | -4 | 300
CS(=O)(=O)Nc1ccc(C(=O)N2CCN(CCc3ccccc3)CC2)cc1 | 5 | 680
O=[N+]([O-])c1ccc(CCN2CCC(c3ccc([N+](=O)[O-])cc3)CC2)cc1 | 0 | 300
O=C(c1ccccc1)N1CCN(CCc2ccc([N+](=O)[O-])cc2)CC1 | -7 | 140
O=C(c1ccc([N+](=O)[O-])cc1)N1CCN(C(=O)c2ccc([N+](=O)[O-])cc2)CC1 | -6 | 7000
O=C(c1cccc([N+](=O)[O-])c1)N1CCN(CCc2ccc([N+](=O)[O-])cc2)CC1 | -7 | 270
O=C(c1ccc([N+](=O)[O-])cc1)N1CCN(CCc2ccc([N+](=O)[O-])cc2)CC1 | -3 | 3
CS(=O)(=O)Nc1ccc(C(=O)N2CCN(CCc3ccc([N+](=O)[O-])cc3)CC2)cc1 | 1 | 60
CS(=O)(=O)Nc1ccc(C(=O)N2CCN(CCOc3ccc(N(S(C)(=O)=O)S(C)(=O)=O)cc3)CC2)cc1 | -14 | 25000
Nc1ccc(OCCN2CCN(c3ccc(N)cc3)CC2)cc1 | -43 | >100000
O=[N+]([O-])c1ccc(N2CCN(CCc3ccccc3)CC2)cc1 | -6 | 500

Compound | Tension [1] [%] | EC20 [2] [nM]
CS(=O)(=O)Nc1ccc(CCN2CCN(C(=O)c3ccc(NS(C)(=O)=O)cc3)CC2)cc1 | 1 | 2000
O=[N+]([O-])c1ccc(CCN2CCN(c3ccc([N+](=O)[O-])cn3)CC2)cc1 | -21 | 1300
O=C(c1ccc([N+](=O)[O-])o1)N1CCN(CCc2ccc([N+](=O)[O-])cc2)CC1 | -2 | 140
Nc1ccc(CCN2CCC(c3ccc(N)cc3)CC2)cc1 | 15 | 2000
O=C(c1ccc([N+](=O)[O-])cc1)N1CCN(CCOc2ccc([N+](=O)[O-])cc2)CC1 | 0 | 60
Nc1ccc(CCN2CCN(c3ccc(N)cc3)CC2)cc1 | -53 | >100000
CC(C)NCC(O)c1ccc(NS(C)(=O)=O)cc1 (centres undefined) [SOTALOL] | -13 | 3500
Nc1ccc(CCN2CCN(c3ccncc3)CC2)cc1 | 9 | 15000
Cc1cccc(CCN2CCC(C(=O)c3ccc(NS(C)(=O)=O)cc3)CC2)n1 | 9 | 20
O=[N+]([O-])c1ccc(OCCN2CCN(c3ccc([N+](=O)[O-])cc3)CC2)cc1 | -27 | 350
O=C(c1ccc([N+](=O)[O-])s1)N1CCN(CCc2ccc([N+](=O)[O-])cc2)CC1 | 0 | 12
O=[N+]([O-])c1ccc(CCN2CCN(S(=O)(=O)c3ccc([N+](=O)[O-])cc3)CC2)cc1 | -24 | 1000
O=[N+]([O-])c1ccc(CCN2CCN(c3ccccc3)CC2)cc1 | 10 | 800
O=C(c1ccncc1)N1CCN(CCc2ccc([N+](=O)[O-])cc2)CC1 | 19 | 1000
O=C(c1ccc([N+](=O)[O-])cc1)N1CCN(Cc2ccc([N+](=O)[O-])cc2)CC1 | -44 | 3500
O=C(c1ccc([N+](=O)[O-])cc1)N1CCN(CCc2ccc([N+](=O)[O-])s2)CC1 | -17 | 10
CS(=O)(=O)Nc1ccc(CCN2CCN(c3ccncc3)CC2)cc1 | 2 | 220
O=C(CN1CCN(C(=O)c2ccc([N+](=O)[O-])cc2)CC1)Nc1ccc([N+](=O)[O-])cc1 | 5 | 35
